≈ marks a conversion by molar mass, not a printed value. Entries after “also recorded” stand apart in the source; their conditions may differ. Where two headings read alike, the source gives them in different places.
How the values were obtained:
Stability observation = assay type: physicochemical
[1] = test system: P. falciparum strain NF54; assay: Malstat assay, growth inhibition of P. falciparum NF54; assay type: cell-based, Plasmodium falciparum; conditions: for Selectivity index SI (NF54): CC50 (MCF7)/IC50 (NF54); for times more potent than tryptanthrin: CQ-sensitive strain; for IC50: Plasmodium falciparum; for gain in activity over the parent compound tryptanthrin: mono-derivatization at position 8, strain not stated
P. falciparum strain Dd2 = assay: Malstat assay, growth inhibition of P. falciparum Dd2; assay type: cell-based, Plasmodium falciparum; conditions: for Selectivity index SI (Dd2): CC50 (MCF7)/IC50 (Dd2); for IC50: Plasmodium falciparum, DD2, read-out: Mean IC50 ± SD Dd2
MTT cytotoxicity assay = assay type: cell-based; conditions: human, MCF-7 cells
[2] = test system: P. falciparum NF54 mature gametocytes; assay: Exflagellation assay; assay type: cell-based, Plasmodium falciparum; conditions: compound at IC90 concentration, 15 min and 24 h incubation
In short: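 Mature NF54 gametocyte cultures (from day 13) were split into two flasks, one with test compound and one with DMSO only. Aliquots taken after 15 min at 37 °C and after 24 h were activated with xanthurenic acid for 15 min, pelleted, and resuspended in medium containing 100 µM xanthurenic acid. Exflagellation centres were counted in 30 fields relative to the DMSO control. The experiment was run twice, on separately seeded cultures.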

Solubility in DMSO = assay type: physicochemical; conditions: organic solvent or mixture
[3] = test system: P. falciparum NF54 gametocytes; assay: Gametocyte toxicity test; assay type: cell-based, Plasmodium falciparum; conditions: nanomolar concentrations, positive control
In short: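 NF54 was seeded at 1–2% parasitemia and 5% hematocrit in RPMI/HEPES/hypoxanthine/bicarbonate with 10% human serum, under 5% O2/5% CO2/90% N2 at 37 °C, with medium changed daily. Stage II gametocytes were plated in triplicate with compound for 48 h, then kept in compound-free medium to day 7. Stage IV–V gametocytes per 1000 erythrocytes were counted on Giemsa smears and normalised to the DMSO control; means were compared by one-way ANOVA with Tukey's test.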

[4] = NF54, read-out: Mean IC50 ± SD NF54
[5] = DD2|NF54, read-out: IC50 (considered not effective)

SMILES	Selectivity index SI (NF54) [1]	IC50 [1, 4]	Selectivity index SI (Dd2) (P. falciparum strain Dd2)	IC50 (P. falciparum strain Dd2)	CC50 (MTT cytotoxicity assay)	other results
O=C1c2ccccc2-n2c1nc1ccc([N+](=O)[O-])cc1c2=O [2-Nitrotryptanthrin]	–	–	–	–	–	stability (Stability observation): highly unstable
O=C1c2cc(Br)ccc2-n2c1nc1cc(Cl)ccc1c2=O [BT1, 8-Bromo-3-chloro-indolo [2,1-b] quinazoline-6,12-dione]	66	36 ± 17 nM	10	238 ± 80 nM	2380 ± 1 nM	times more potent than tryptanthrin [1]: at least 5
O=C1c2cc(Br)ccc2-n2c1nc1ccc(Cl)cc1c2=O [BT2, 8-Bromo-2-chloro-indolo [2,1-b] quinazoline-6,12-dione]	>2000	36 ± 24 nM	>800	123 ± 62 nM	> 100000 nM	times more potent than tryptanthrin [1]: at least 5
COc1cc2nc3n(c(=O)c2cc1OC)-c1ccc(Br)cc1C3=O [BT3, 8-Bromo-2,3-dimethoxy-indolo[2,1-b]quinazoline-6,12-dione]	>1000	88 ± 41 nM	>100	761 ± 194 nM	> 100000 nM	–
O=C(O)c1ccc2c(=O)n3c(nc2c1)C(=O)c1cc(Br)ccc1-3 [BT4, 8-Bromo-6,12-dioxo-6,12-dihydro-indolo[2,1-b] quinazoline-3-carboxylic acid]	–	> 50000 nM	–	> 50000 nM	71000 ± 39700 nM	IC50 [1, 5]: > 50000 nM
COC(=O)c1ccc2c(=O)n3c(nc2c1)C(=O)c1cc(Br)ccc1-3 [BT5, 8-Bromo-6,12-dioxo-6,12-dihydro-indolo[2,1-b] quinazoline-3-carboxylic acid methylester]	70.9	162 ± 93 nM	40	287 ± 24 nM	11500 ± 5420 nM	–
CCN(CC)CCCC(C)Nc1ccnc2cc(Cl)ccc12 (stereo not drawn) [CQ, Chloroquine, reference compound]	–	21 ± 2 nM	–	294 ± 30 nM	> 100000 nM	times more potent against CQ-sensitive strain compared with the resistant strain ([1]; CQ-sensitive versus CQ-resistant strain): 13; IC50 ([1]; NF54): 20 nM
Cc1ccc2c(c1)C(=O)c1nc3ccccc3c(=O)n1-2 [Compound T1, 8-Methyl-indolo [2,1-b] quinazoline-6,12-dione]	>1000	85 ± 37 nM	>400	216 ± 116 nM	> 100000 nM	gain in activity over the parent compound tryptanthrin [1]: approximately three times
O=C1c2cc(Br)ccc2-n2c1nc1ccccc1c2=O [Compound T2, 8-Bromo-indolo [2,1-b] quinazoline-6,12-dione]	129.3	81 ± 8 nM	110.2	95 ± 58 nM	10500 ± 1520 nM	gain in activity over the parent compound tryptanthrin [1]: approximately three times
Cc1cccc2c1C(=O)c1nc3ccccc3c(=O)n1-2 [Compound T3, 7-Methyl-indolo [2,1-b] quinazoline-6,12-dione]	39.2	450 ± 98 nM	29.3	602 ± 115 nM	17600 ± 300 nM	–
O=C1c2cc([N+](=O)[O-])ccc2-n2c1nc1ccccc1c2=O [Compound T4, 8-Nitro-indolo [2,1-b] quinazoline-6,12-dione]	45.1	106 ± 38 nM	29	165 ± 55 nM	4780 ± 490 nM	gain in activity over the parent compound tryptanthrin [1]: approximately three times
O=C1c2cc(F)ccc2-n2c1nc1ccccc1c2=O [Compound T6, 8-Fluoro-indolo [2,1-b] quinazoline-6,12-dione]	306.5	57 ± 10 nM	175.6	100 ± 15 nM	17500 ± 650 nM	times more potent than tryptanthrin [1]: at least 5; gain in activity over the parent compound tryptanthrin [1]: approximately three times
O=C1c2cc(Cl)ccc2-n2c1nc1ccccc1c2=O [Compound T7, 8-Chloro-indolo [2,1-b] quinazoline-6,12-dione]	286.1	95 ± 33 nM	158.5	172 ± 18 nM	27200 ± 6680 nM	gain in activity over the parent compound tryptanthrin [1]: approximately three times
O=C1c2ccccc2-n2c1nc1cc(Cl)ccc1c2=O [Compound T8, 3-Chloro-indolo [2,1-b] quinazoline-6,12-dione]	186	92 ± 3 nM	103.5	165 ± 81 nM	17100 ± 4260 nM	reduction of exflagellation of microgametes [2]: neither tryptanthrin nor T8 were able to significantly inhibit the exflagellation; also recorded: no influence on exflagellation
O=C1c2cc([N+](=O)[O-])ccc2-n2c1nc1cc(Cl)ccc1c2=O [NT1, 3-Chloro-8-nitro-indolo [2,1-b] quinazoline-6,12-dione]	155.9	33 ± 4 nM	168.7	31 ± 5 nM	5150 ± 110 nM	times more potent than tryptanthrin [1]: at least 5; IC50 ([1]; NF54): 30 nM; times more active than tryptanthrin (P. falciparum strain Dd2; CQ-resistant strain): 3.3; solubility (Solubility in DMSO): 10 mM (≈ 3280 µg/mL)
O=C1c2cc([N+](=O)[O-])ccc2-n2c1nc1ccc(Cl)cc1c2=O [NT2, 2-Chloro-8-nitro-indolo [2,1-b] quinazoline-6,12-dione]	96.7	129 ± 22 nM	136.5	91 nM	12500 ± 230 nM	–
COc1cc2nc3n(c(=O)c2cc1OC)-c1ccc([N+](=O)[O-])cc1C3=O [NT3, 2,3-Dimethoxy-8-nitro-indolo [2,1-b] quinazoline-6,12-dione]	53.6	283 ± 93 nM	113.2	134 ± 47 nM	15200 ± 4410 nM	–
O=C(O)c1ccc2c(=O)n3c(nc2c1)C(=O)c1cc([N+](=O)[O-])ccc1-3 [NT4, 8-Nitro-6,12-dioxo-6,12-dihydro-indolo[2,1-b]quinazoline-3-carboxylic acid]	–	> 50000 nM	–	> 50000 nM	> 100000 nM	IC50 [1, 5]: > 50000 nM
COC(=O)c1ccc2c(=O)n3c(nc2c1)C(=O)c1cc([N+](=O)[O-])ccc1-3 [NT5, 8-Nitro-6,12-dioxo-6,12-dihydro-indolo[2,1-b] quinazoline-3-carboxylic acid methyl ester]	71.7	167 ± 67 nM	72.1	166 ± 36 nM	12000 ± 500 nM	–
O=C1c2cc([N+](=O)[O-])ccc2-n2c1nc1cc(Br)ccc1c2=O [NT6, 3-Bromo-8-nitro-indolo [2,1-b] quinazoline-6,12-dione]	243.3	72 ± 23 nM	174	101 ± 68 nM	17500 ± 770 nM	–
O=C1c2ccccc2-n2c1nc1ccccc1c2=O [TRYP, indolo-[2,1-b]-quinazoline-6, 12-Dione, reference compound]	–	288 ± 87 nM	–	114 ± 17 nM	45900 ± 700 nM	–
CC[C@H](C)[C@H](NC(=O)[C@H]([C@@H](C)CC)N(C)C(C)=O)C(=O)N[C@H](C(=O)N[C@@H](CC(C)C)C(=O)[C@@]1(C)CO1)[C@@H](C)O [epoxomicin]	–	–	–	–	–	effect on gametocytes in culture [3]: fully eliminate the gametocytes

— publication PMC4417838 (International Journal for Parasitology: Drugs and Drug …, 2015)
